From ChEMBL document CHEMBL5143731, “N-Acylamino Saccharin as an Emerging Cysteine-Directed Covalent Warhead and Its Application in the Identification of Novel FBPase Inhibitors toward Glucose Reduction” (J Med Chem, 2022)

What was measured:
[1] = molecular target: T1, Tyrosine-protein kinase JAK3 (Homo sapiens) (UniProt P52333); assay: Inhibition of JAK3 (unknown origin) at 300 uM measured after 40 mins in presence of ATP by luminescence assay relative to control
T1 sequence (whole entry): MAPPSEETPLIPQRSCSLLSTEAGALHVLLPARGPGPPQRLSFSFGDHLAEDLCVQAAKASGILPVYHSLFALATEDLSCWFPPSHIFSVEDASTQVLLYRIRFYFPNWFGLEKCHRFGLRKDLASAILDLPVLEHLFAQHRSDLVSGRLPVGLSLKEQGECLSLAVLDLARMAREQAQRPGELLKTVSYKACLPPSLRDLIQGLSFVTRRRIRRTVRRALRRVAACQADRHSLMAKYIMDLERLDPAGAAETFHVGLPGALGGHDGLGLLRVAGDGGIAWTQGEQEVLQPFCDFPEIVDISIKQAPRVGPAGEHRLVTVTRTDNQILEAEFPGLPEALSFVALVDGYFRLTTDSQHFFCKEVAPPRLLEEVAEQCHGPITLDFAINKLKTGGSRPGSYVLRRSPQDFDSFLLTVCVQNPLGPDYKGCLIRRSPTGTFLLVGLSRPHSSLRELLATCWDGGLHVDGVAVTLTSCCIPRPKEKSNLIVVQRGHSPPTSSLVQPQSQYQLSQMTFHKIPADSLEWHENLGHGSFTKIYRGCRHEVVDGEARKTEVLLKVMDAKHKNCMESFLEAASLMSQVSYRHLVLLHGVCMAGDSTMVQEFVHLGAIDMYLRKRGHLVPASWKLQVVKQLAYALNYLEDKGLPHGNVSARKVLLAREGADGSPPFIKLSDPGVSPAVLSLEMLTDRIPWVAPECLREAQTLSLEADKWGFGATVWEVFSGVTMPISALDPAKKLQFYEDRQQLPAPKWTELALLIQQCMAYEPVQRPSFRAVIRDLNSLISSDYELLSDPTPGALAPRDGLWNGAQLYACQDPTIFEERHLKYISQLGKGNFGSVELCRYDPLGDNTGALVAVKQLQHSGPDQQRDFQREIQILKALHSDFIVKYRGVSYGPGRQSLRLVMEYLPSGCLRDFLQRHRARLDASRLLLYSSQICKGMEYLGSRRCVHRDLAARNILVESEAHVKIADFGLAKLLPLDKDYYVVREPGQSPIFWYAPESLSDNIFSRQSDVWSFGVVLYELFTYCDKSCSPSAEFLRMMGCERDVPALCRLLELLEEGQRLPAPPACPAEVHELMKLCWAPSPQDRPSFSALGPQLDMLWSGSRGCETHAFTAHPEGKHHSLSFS
How it was run: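 Kinase reaction (50 μL): 40 mM Tris pH 7.4, 10 mM MgCl2, 0.1 mg/mL BSA, 1 mM DTT, 10 μM ATP, kinase and substrate, with 1% final DMSO. Run 40 min at 30 °C. Residual ATP read by Kinase-Glo Plus luminescence, inversely related to kinase activity.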

[2] = Half life of the compound in buffer; assay type: physicochemical
How it was run: (§1)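 Electrophile (20 μmol) incubated at 37 °C either in pH 7.4 buffer, or in DMSO-d6/D2O (5:1), with or without glutathione. Decay followed by 1H NMR kinetics. First-order rate constant kpseudo-1st taken from ln[electrophile] versus time; t1/2 = 0.693/(60×k), in min.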

[3] = Half life of the compound in GSH; assay type: physicochemical; conditions: GSH (glutathione); how it was run: as §1
Homo sapiens = species: Homo sapiens; assay: Selectivity ratio of IC50 for human FBPase to IC50 for human GAPDH
How it was run: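 Recombinant human GAPDH (His-tag, E. coli; 0.1 mg/mL final) preincubated 30 min with compound in 10 mM sodium pyrophosphate pH 8.5 at 37 °C. Started with arsenate, 4 mM NAD+ and 12 mM G3P; A340 at 4 min. Ratio taken against FBPase IC50 from the malachite green phosphate-release assay.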

- inhibition [1]: < 50%
- half-life [2]: > 6.94 days
- half-life [3]: 61.3 min
- Ratio IC50 (Homo sapiens): > 25
Structure (SMILES): O=C(NCc1ccccc1)N1C(=O)c2ccccc2S1(=O)=O
